Measured values pooled from the literature.
Compare with care: the assays were run in different laboratories.
Target: Acetylcholinesterase (ACHE, Homo sapiens, UniProt P22303)
Action: inhibitor

With `C#CCN(C)CCCCCOCc1ccc(CN(C)c2c3c(nc4ccccc24)CCCC3)cc1` the IC50 was 4.84 µM (enzyme activity, Ellman).
With `O=C(NCCN1CCCCC1)c1ccc([N+](=O)[O-])cc1` the IC50 was 2.4 µM (enzyme activity, Ellman).
For `O=[N+]([O-])c1c[nH]c(-c2n[nH]c(=S)n2/N=C/c2cc(Cl)cc(Cl)c2)c1`, the IC50 was 13.6 µM (enzyme activity, Ellman).
With `O=C(NCCN1CCCCC1)c1ccccc1Cl` the IC50 was 0.09 µM (enzyme activity, Ellman).
With `COc1ccc(/C=N/n2c(-c3cc([N+](=O)[O-])c[nH]3)n[nH]c2=S)cc1` the IC50 was 25.1 µM (enzyme activity, Ellman).
`Cn1cc(-c2cc(C(=O)NN=Cc3cccc(Br)c3)no2)c2ccccc21` has an IC50 of over 100 µM (enzyme activity).
`O=C(NCCN1CCCCC1)c1ccc(F)cc1` has an IC50 of 3.1 µM (enzyme activity, Ellman).
`C#CCN(C)CCCCCCCCOc1cccc(CN(C)c2c3c(nc4ccccc24)CCCC3)c1` gave an IC50 of 4.33 µM (enzyme activity, Ellman).
`COc1ccccc1C(=O)NCCN1CCCCC1` gave an IC50 of 4.7 µM (enzyme activity, Ellman).
`O=[N+]([O-])c1c[nH]c(-c2n[nH]c(=S)n2/N=C/c2ccc(Oc3ccccc3)cc2)c1` gave an IC50 of 19.3 µM (enzyme activity, Ellman).
`O=C(NCCN1CCCCC1)c1ccccc1[N+](=O)[O-]` gave an IC50 of 19 µM (enzyme activity, Ellman).
`COc1cccc(C=NNC(=O)c2cc(-c3cn(C)c4ccccc34)on2)c1OC` has an IC50 of over 100 µM (enzyme activity).
For `O=[N+]([O-])c1c[nH]c(-c2n[nH]c(=S)n2/N=C/c2ccc(F)c(O)c2)c1`, the IC50 was 9.2 µM (enzyme activity, Ellman).
With `C#CCN(C)CCCCOCc1ccc(CN(C)c2c3c(nc4ccc(C)cc24)CCCC3)cc1` the IC50 was 16.2 µM (enzyme activity, Ellman).
The IC50 of `Cn1cc(-c2cc(C(=O)NN=Cc3cccc([N+](=O)[O-])c3)no2)c2ccccc21` is reported as 45.6 µM (enzyme activity).
For `COc1ccc(S(=O)(=O)Oc2ccc(C=NNC(=O)c3ccc(F)cc3)cc2OC)cc1`, the IC50 was 0.0614 µM (enzyme activity, Ellman).
`O=[N+]([O-])c1c[nH]c(-c2n[nH]c(=S)n2/N=C/c2ccc(F)cc2)c1` has an IC50 of 8.2 µM (enzyme activity, Ellman).
With `COc1ccc(S(=O)(=O)Oc2cc(OC)ccc2C=NNC(=O)c2ccc(F)cc2)cc1` the IC50 was 0.0919 µM (enzyme activity, Ellman).
For `Cn1cc(-c2cc(C(=O)NN=Cc3ccccc3O)no2)c2ccccc21`, the IC50 was over 100 µM (enzyme activity).
The IC50 of `C#CCN(C)CCCCCCOCc1ccc(CN(C)c2c3c(nc4ccccc24)CCCC3)cc1` is reported as 1.57 µM (enzyme activity, Ellman).
With `O=[N+]([O-])c1c[nH]c(-c2n[nH]c(=S)n2/N=C/c2ccc(Br)c(Cl)c2)c1` the IC50 was 22.9 µM (enzyme activity, Ellman).
`C#CCN(C)CCCCCOc1cccc(CN(C)c2c3c(nc4ccccc24)CCCC3)c1` has an IC50 of 2.6 µM (enzyme activity, Ellman).
`O=C(NCCN1CCCCC1)c1cccc([N+](=O)[O-])c1` gave an IC50 of 2 µM (enzyme activity, Ellman).
`C#CCN(C)CCCCOc1cccc(CN(C)c2c3c(nc4ccccc24)CCCC3)c1` gave an IC50 of 6.09 µM (enzyme activity, Ellman).
`COC(=O)c1cc(N(C)C(=O)c2ccn3ncc(-c4ccc(C(=O)O)cc4)c3c2)ccc1Cl` has an IC50 of over 30 µM (cell-free assay).
For `C#CCN(C)CCCOc1cccc(CN(C)c2c3c(nc4ccccc24)CCCC3)c1`, the IC50 was 2.82 µM (enzyme activity, Ellman).
For `O=[N+]([O-])c1c[nH]c(-c2n[nH]c(=S)n2/N=C/c2c(O)cc(O)cc2O)c1`, the IC50 was 6.2 µM (enzyme activity, Ellman).
The IC50 of `COc1ccc(OC)c(C=NNC(=O)c2cc(-c3cn(C)c4ccccc34)on2)c1` is reported as over 100 µM (enzyme activity).
With `COc1ccc(S(=O)(=O)Oc2ccc3ccccc3c2C=NNC(=O)c2ccc(F)cc2)cc1` the IC50 was 0.114 µM (enzyme activity, Ellman).
`CSc1ccc(C=NNC(=O)c2cc(-c3cn(C)c4ccccc34)on2)cc1` gave an IC50 of over 100 µM (enzyme activity).
The IC50 of `O=[N+]([O-])c1c[nH]c(-c2n[nH]c(=S)n2/N=C/c2ccc(Cl)c([N+](=O)[O-])c2)c1` is reported as 13.2 µM (enzyme activity, Ellman).
